Source: PubChem BioAssay (several laboratories)
HIF act = HIF pathway transcriptional activation; U2OS HRE-luciferase reporter, luminescence; normalized: DMSO 0%, desferrioxamine 100%; activation, % at 7.5 µM (by protocol); actives 0.32% (n = 300,000);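 active means mean activation of at least 10% of the iron chelator positive control signal, with at least half of replicates also reaching 10%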
Yeast superoxide = yeast age-related superoxide inhibition as caloric restriction mimetic. S. cerevisiae aged cells, superoxide DHE fluorescence; active compounds read low. superoxide response (% of plate mean), % at 10 µM. actives 0.18% (n = 330,000);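 active means superoxide response under a set limit, about three screen SD below normal, cut at about 65% in these data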;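 further: yeast aged for seven days with compound at 30 °C before DHE staining; 100% = average MFI of all compound-treated wells on the plate with controls excluded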
AI-2 QS mod = modulates the Vibrio harveyi AI-2 quorum sensing system; Vibrio harveyi JMH597 AI-2 luminescence/OD600 ratio, 9 h; active compounds read low; strain lacks LuxN and CqsS sensors; 0 = neutral-control median; AID 2094; actives 0.4% (n = 300,000); activity change, % at 7.5 µM; in the data active means activity change below about -75%, passing the limit was not always enough;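 further: luminescence divided by OD600 gain over 9 h not by final OD600 alone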
V-ATPase pH = regulators of yeast V-ATPase proton transport. S. cerevisiae, pHLuorin cytosolic pH fluorescence. response, % at 10 µM. actives 0.37% (n = 350,000). AID 504577; in the data active means response mostly above about 7.3%, no sharp cut-off; inactive means mostly below about 5.4%; further: actives read high
T cruzi inh = T. cruzi replication inhibition | T. cruzi beta-gal in NIH3T3, luminescence, 90 h | inhibition, % (concentration not given with the values) | actives 1.4% (n = 300,000) | AID 1885;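 active means mean inhibition across valid replicates above about 55%, limit read from the data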;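 further: signal also drops with host cell toxicity which is not excluded here; 0% = plate median of DMSO wells and 100% = zero luminescence signal; higher percent means less beta-gal luminescence so fewer parasites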
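System: mouse NIH/3T3 fibroblasts infected with β-gal-expressing T. cruzi Tulahuen C4 / Input: NIH/3T3 cells, 5,000 per well / Buffer or medium: Low-serum DMEM with 2% FBS / Probe or stimulus: 5000 reporter trypomastigotes per well / Schedule: ≥90 h infection period, 3 h prior cell attachment / Measured by: GalScreen luminescence, 60 min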
NRP1-CendR mod = modulators of CendR peptide binding to human neuropilin-1; O14786; FAM-RPARPAR peptide binding to NRP-1, fluorescence polarization; inhibition, % at 25 µM; actives 0.85% (n = 360,000);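 active means inhibition or corrected inhibition above about 18%, plus a signal ratio from 0.5 to 1.5, limit read from the data, passing the limit was not always enough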
Target sequence (O14786 whole entry, looked up): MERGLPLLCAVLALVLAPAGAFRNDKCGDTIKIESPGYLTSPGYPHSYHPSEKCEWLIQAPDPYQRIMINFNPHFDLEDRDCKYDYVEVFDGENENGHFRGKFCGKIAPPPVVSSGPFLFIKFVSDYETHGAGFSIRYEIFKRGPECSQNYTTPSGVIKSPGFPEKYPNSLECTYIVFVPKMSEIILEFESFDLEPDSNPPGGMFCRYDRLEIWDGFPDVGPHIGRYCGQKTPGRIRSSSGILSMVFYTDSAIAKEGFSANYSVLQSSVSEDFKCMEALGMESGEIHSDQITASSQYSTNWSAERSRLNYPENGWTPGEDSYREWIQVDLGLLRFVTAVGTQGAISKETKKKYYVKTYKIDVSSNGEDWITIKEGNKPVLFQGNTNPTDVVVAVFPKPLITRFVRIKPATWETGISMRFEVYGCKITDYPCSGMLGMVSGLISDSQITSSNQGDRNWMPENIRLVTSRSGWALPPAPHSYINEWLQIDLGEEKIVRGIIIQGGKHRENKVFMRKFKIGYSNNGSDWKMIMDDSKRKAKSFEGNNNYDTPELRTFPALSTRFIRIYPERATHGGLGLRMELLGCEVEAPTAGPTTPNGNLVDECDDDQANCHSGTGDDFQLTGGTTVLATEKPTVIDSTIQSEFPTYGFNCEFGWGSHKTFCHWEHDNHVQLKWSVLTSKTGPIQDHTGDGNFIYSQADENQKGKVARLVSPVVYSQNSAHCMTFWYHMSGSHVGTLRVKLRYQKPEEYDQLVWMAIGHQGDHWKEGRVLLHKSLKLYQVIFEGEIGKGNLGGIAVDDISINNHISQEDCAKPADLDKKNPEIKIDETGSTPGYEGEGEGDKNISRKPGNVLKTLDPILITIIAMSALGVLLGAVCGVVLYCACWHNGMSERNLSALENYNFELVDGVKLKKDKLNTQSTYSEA
JMH597 growth = retest: blocks Vibrio harveyi JMH597 growth | shares compounds with AI-2 QS mod | OD600 absorbance, 9 h; lacks LuxN and CqsS sensors | growth inhibition, % at 7.5 µM | actives 1% (n = 750);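 active means every replicate shows growth inhibition above 50%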
BB721 lum counter = retest counter-screen: lowers luminescence of constitutive-QS Vibrio harveyi BB721 | actives 95% (n = 750) | shares compounds with AI-2 QS mod | 9 h | AID 2727 | inhibition, % at 7.5 µM;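 active means inhibition above about 80% in every replicate, not just on average, limit read from the data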
BB721 growth = retest Vibrio harveyi BB721 growth inhibition; shares compounds with AI-2 QS mod; OD600 absorbance, 9 h; growth inhibition, % at 7.5 µM; actives 3% (n = 750);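 active means every replicate shows growth inhibition above 50%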
JMH597 AI-2 mod = Vibrio harveyi AI-2 signaling luminescence modulation – JMH597 strain, confirmation. shares compounds with AI-2 QS mod. Vibrio harveyi JMH597 AI-2 quorum sensing luminescence, 9 h; luxN and CqsS knockout, AI-2 only. inhibition, % at 7.5 µM. actives 97% (n = 750). AID 2736;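 active means every replicate shows more than 75% inhibition of signal versus neutral control wells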
An asterisk follows results filed as active; · = no result given. This is a sample that favours compounds with a hit; in the whole collection about 3% have one here.

SMILES | HIF act | Yeast superoxide | AI-2 QS mod | V-ATPase pH | T cruzi inh | NRP1-CendR mod | JMH597 growth | BB721 lum counter | BB721 growth | JMH597 AI-2 mod
c1ccc(CSc2nnc(-c3cccnc3)o2)cc1 | 2.0 | 118.0 | -94.9* | 0.0 | -23.5 | 20.3 | -11.5 | 98.8* | -23.7 | 99.3*
Cc1ccc(OCc2nc(-c3cccnc3)no2)cc1C | 1.4 | 89.7 | -93.8* | 3.3 | 0.8 | 3.6 | 2.5 | 98.2* | 2.5 | 98.7*
Cc1ccc(CSc2nnc(-c3cccnc3)o2)cc1 | 0.4 | 107.7 | -96.2* | -3.1 | -3.4 | -2.1 | 25.9 | 99.1* | 9.0 | 99.4*
Cc1ccc(OCc2cccc(S(=O)(=O)N(C)C)c2)c([N+](=O)[O-])n1 | 0.3 | 105.7 | 23.9 | -0.2 | -2.6 | 7.7 | · | · | · | ·
CCc1ccc(CCC(=O)Nc2ccc(Cl)cc2)o1 | 0.4 | 95.8 | -89.0* | -2.0 | 0.4 | 13.0 | -6.6 | 95.6* | -36.0 | 97.7*
O=[N+]([O-])c1cc(F)cc(F)c1Nc1ccc(F)cc1 | · | · | · | 2.8 | · | 20.1 | · | · | · | ·
COc1ccc(Cl)cc1C(=O)C1CCCN(Cc2cnc(N3CCOCC3)s2)C1 (centres undefined) | 0.2 | 94.0 | -0.5 | 0.6 | 71.6* | -1.3 | · | · | · | ·
CC(Sc1nnc(-c2ccco2)n1C)C(=O)N(C)C1CCCCC1 (centres undefined) | -0.1 | 85.4 | 16.2 | -2.4 | -9.3 | 3.5 | · | · | · | ·
CC(C)NC(=O)/C(C#N)=C/c1cccc(NC(=O)c2ccccc2Cl)c1 | 0.3 | 85.5 | 34.0 | 2.7 | -19.4 | -3.9 | · | · | · | ·
CCOC(=O)/C(C#N)=C1/SC(C)C(=O)N1c1ccc(Br)cc1 (centres undefined) | 0.1 | 91.2 | 19.8 | -0.6 | -20.1 | 2.6 | · | · | · | ·
N#C/C(=C/C=C/c1ccccc1)C(=O)Nc1ccccc1 | 0.4 | 95.0 | · | 0.8 | 69.0* | -2.1 | · | · | · | ·
Cc1cc(C)cc(OCc2nc(-c3cccnc3)no2)c1 | 0.6 | 96.8 | -95.2* | -1.6 | 9.8 | -19.4 | 8.6 | 98.7* | -1.9 | 98.9*
Oc1ccc(-c2cc(-c3ccc(O)cc3)nc(-c3ccccc3)n2)cc1 | 1.1 | 107.0 | 19.5 | -3.9 | 55.4* | 7.2 | · | · | · | ·
Cc1ccc(/C=C/C(=O)OCC(=O)NCCN2C(=O)CSC2=O)o1 | -0.4 | 121.7 | -0.9 | -1.5 | -17.0 | 4.3 | · | · | · | ·
COc1ccc(CCNC(=S)NCc2ccc(Cl)c(Cl)c2)cc1OC | 0.1 | 105.7 | 13.8 | 3.4 | 60.4* | 10.6 | · | · | · | ·
Cc1csc(=O)n1CCC(=O)OCC(=O)Nc1ccc(C(N)=O)cc1 | 0.0 | 100.0 | 15.4 | 1.4 | -7.0 | 23.1* | · | · | · | ·
CCOC(=O)C1=C(C)N(c2ccccc2)C(=O)/C1=C\c1cccs1 | 0.9 | 84.3 | 10.1 | -4.4 | 1.3 | -5.2 | · | · | · | ·
Oc1ccc(Cl)cc1CNc1nccs1 | -1.2 | 105.4 | -79.5* | 3.9 | -21.9 | -9.2 | 26.1 | 92.0* | 38.4 | 91.7*
Oc1ccc(C[C@@H]2CNC(=S)N2CCCCC2CCCCC2)cc1 | 3.0 | 104.9 | -92.4* | -1.1 | 33.1 | -0.2 | 1.3 | 92.5* | -20.3 | 95.9*
O=C(Nc1nnc(-c2ccco2)o1)C1CCCCC1 | 0.1 | 105.2 | -2.7 | -1.3 | -9.0 | -13.1 | · | · | · | ·
Clc1ccc(Oc2ccccc2)c2ncccc12 | 0.2 | 96.1 | 5.9 | -1.5 | -1.0 | -2.6 | · | · | · | ·
